# Compound activity from PubChem BioAssay.
# CCR6 antag – CCR6 receptor antagonists, primary screen, cell-based, CHO-K1, luminescence, beta-arrestin, uHTS; CHO-K1 CCR6 PathHunter beta-arrestin, CCL20-stimulated; inhibition, % at 20 µM; 340,000 compounds, 0.49% hits; AID 493098, 2011;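 active = compounds whose inhibition of the agonist-driven luminescence signal at 20 µM reaches about 50%, limit read from the data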;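 note: cells stimulated with CCL20 at 14 nM final; plate controls were DMSO with CCL20 for no effect and DMSO without agonist for full effect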
# CXCR6 block – CXCR6 receptor inhibitors, primary screen, cell-based, beta-arrestin, luminescence, CHO-K1 PathHunter, 1536-well; C-X-C chemokine receptor type 6 (Homo sapiens), O00574; inhibition, % at 20 µM; 360,000 compounds, 0.36% hits; AID 602244, 2012; in the data active = inhibition above about 34%, passing the limit was not always enough;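 note: antagonist mode with CXCL16 agonist at 10 nM final; 0% = 10 nM CXCL16 with DMSO and 100% = unstimulated wells without agonist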
# EBI2 block – EBI2 receptor antagonists, beta-arrestin recruitment, primary screen, cell-based, luminescence, 7a,25-OHC stimulation, uHTS; G-protein coupled receptor 183 (Homo sapiens), P32249; 7a,25-OHC stimulated; inhibition, % at 5 µM; 360,000 compounds, 0.81% hits; AID 651636, 2012; in the data active = inhibition above about 38%;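 note: enzyme fragment complementation signal reports receptor beta-arrestin coupling in cells; 0% = agonist plus DMSO wells and 100% = wells without agonist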
# Target sequence (P32249 whole entry, looked up, the tested form may be a part): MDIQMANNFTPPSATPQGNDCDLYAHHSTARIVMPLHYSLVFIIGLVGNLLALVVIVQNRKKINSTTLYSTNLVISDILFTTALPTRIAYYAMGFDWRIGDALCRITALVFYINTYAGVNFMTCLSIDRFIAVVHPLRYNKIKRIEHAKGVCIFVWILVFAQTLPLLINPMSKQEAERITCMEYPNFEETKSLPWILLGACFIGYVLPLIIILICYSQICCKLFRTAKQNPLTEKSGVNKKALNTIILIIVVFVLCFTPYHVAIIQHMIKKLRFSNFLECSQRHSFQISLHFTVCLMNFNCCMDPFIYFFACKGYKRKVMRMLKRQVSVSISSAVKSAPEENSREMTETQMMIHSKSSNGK
# APJ agonist – agonists of human apelin receptor APJ, primary screen, CHO-K1 cells, PathHunter beta-arrestin, luminescence | P35414 | activation, % at 20 µM | 330,000 compounds, 0.11% hits | AID 2520, 2010 | 0% DMSO wells, 100% apelin;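 active = activation more than six SD over the plate average, tested at 20 µM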;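 note: 0% = DMSO alone and 100% = apelin-13 at 10 nM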
#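 Test system – PathHunter CHO-K1 APJ (AGTRL-1) beta-arrestin reporter cells · Input – 1000 cells/well · Compound – single test compound dose, 20 µM final, 1% DMSO · Times – compound stimulation 90 min at 25 °C, detection 60 min · Technique – beta-gal luminescence · Read-out basis – APJ–arrestin association signal · Control set – negative DMSO alone, positive Apelin-13 at 10 nM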
# HTR2A ag – mouse Htr2a agonists via beta-arrestin recruitment, primary screen, cell-based, luminescence; 5-hydroxytryptamine receptor 2A (Mus musculus), P35363; CHO-K1 mHTR2A beta-arrestin complementation; percent of 30 µM serotonin response; activation, % at 7.6 µM; 360,000 compounds, 0.66% hits;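 active = activation above a run cutoff, the mean activation of all tested compounds plus 3 SD, cut at about 14% in these data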;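 note: 0% = plate median of compound wells and 100% = 30 µM serotonin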
# APJ antag – antagonists of human apelin receptor APJ, primary screen, CHO-K1 cells, beta-arrestin complementation, luminescence. P35414. inhibition, % at 20 µM. 330,000 compounds, 0.32% hits. AID 2521, 2010;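 active = inhibition above about 40% at 20 µM, limit read from the data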;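 note: cells challenged with 10 nM apelin-13 agonist together with compound; plate controls were apelin-13 plus DMSO wells for no effect and DMSO wells lacking apelin-13 for full effect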
# APJ antag confirm – APJ antagonists blocking beta-arrestin recruitment, confirmation, cell-based, luminescence, single concentration, uHTS hits | AID 2766, 2010 | 950 compounds, 66% hits | antagonist mode | shares compounds with APJ antag | inhibition, % at 20 µM; in the data active = inhibition above about 50%
# CXCR6 antag conf – CXCR6 receptor antagonists, confirmation, cell-based, single concentration, beta-arrestin, luminescence; shares compounds with CXCR6 block; CHO-K1 CXCR6 PathHunter beta-arrestin; inhibition, % at 20 µM; 700 compounds, 65% hits;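 active = mean inhibition over four retests above 40%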;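 note: receptor stimulated with 10 nM CXCL16 agonist; beta-galactosidase fragment complementation upon beta-arrestin recruitment to receptor; plate controls were CXCL16 plus DMSO for no effect and DMSO without CXCL16 for full effect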
# Numbers without * were called inactive; nt = no result given. Rows were chosen to be rich in hits. Some 2.1% of all compounds tested hit in one or more screens of this group.
SMILES,CCR6 antag,CXCR6 block,EBI2 block,APJ agonist,HTR2A ag,APJ antag,APJ antag confirm,CXCR6 antag conf
CC(C)[C@H](NC(=O)c1ccccc1)C(=O)OCC(=O)c1ccc(S(=O)(=O)N2CCCCC2)cc1,54*,44*,19,-25,5,47*,21,32
Cc1ccc(S(=O)(=O)N2C[C@H]3N(C(=O)OC(C)C)N(C(=O)OC(C)C)C[C@H](OC(=O)NCC4CCCCC4)[C@@]3(O)C2)cc1,nt,1,11,nt,-3,nt,nt,nt
O=C(C1=C[C@H](c2csc3ccccc23)C[C@H](OCc2ccc(CO)cc2)O1)N1CCCCCCC1,18,nt,nt,-1,nt,-61,nt,nt
COc1ccc(CC(=O)OCC(=O)c2ccc(S(=O)(=O)N3CCCCC3)cc2)cc1,65*,48*,7,-11,7,71*,70*,24
CCOC(=O)C1=C[C@@H](C2CCCC2)N(S(=O)(=O)c2ccc([N+](=O)[O-])cc2)[C@H]1c1ccccc1,nt,-15,-8,nt,-2,nt,nt,nt
O=C(NNc1ccc([N+](=O)[O-])cc1[N+](=O)[O-])c1ccco1,58*,44*,8,-16,-7,51*,79*,48*
Cc1cc(C)c(S(=O)(=O)N2CCN(C(=O)c3c(C)nn(-c4ccccc4)c3Cl)CC2)c(C)c1,2,-1,-7,nt,4,nt,nt,nt
COc1ccc(NC(=O)/C(Cl)=C(/Cl)S(=O)Cc2ccccc2)cn1 (centres undefined),90*,81*,79*,-10,-5,86*,100*,88*
O=C(/C=C/c1cccc(Cl)c1)Nc1ncccn1,-2,-4,-5,-2,-3,17,nt,nt
Cc1cccc(C(=O)N2CCN(c3ccc([N+](=O)[O-])c(NCc4ccco4)c3)CC2)c1,15,10,18,2,3,10,nt,nt
O=C(C#Cc1ccccc1)c1ccco1,70*,69*,21,-4,10,58*,74*,83*
CC(=O)Nc1cccc(-c2ccnc3c2CC(C)(C(=O)Nc2ccc(Cl)cc2)O3)c1 (centres undefined),nt,7,5,nt,-1,nt,nt,nt
N#Cc1c(-c2ccccc2)cc(-c2ccc(O)cc2)nc1N,8,1,11,-4,-8,-11,nt,nt
CCOc1ccc(-c2csc(/C(C#N)=C\c3ccc(O)c([N+](=O)[O-])c3)n2)cc1,55*,39*,1,-5,-1,50*,61*,39
CCOC(=O)c1cc(-c2cccc([N+](=O)[O-])c2)nc2[nH]c(=O)[nH]c(=O)c12,-4,-6,-3,-8,1,5,nt,nt
O=C(O)c1cccc(NC(=S)NC(=O)c2cncc(Br)c2)c1,42,58*,-3,-4,1,43*,81*,27
O=C(Nc1nc(-c2ccccn2)cs1)Nc1ccc(F)cc1F,67*,65*,36,-8,-11,41*,65*,79*
CCCc1cc(=O)[nH]c(SCC(=O)N2CCc3ccccc32)n1,-9,8,1,-3,1,7,nt,nt
Cc1cc(O)ccc1NC(=S)NC(=O)c1cncc(Br)c1,70*,51*,6,-8,-4,43*,82*,48*
COc1cc(C2C(C#N)=C(N)Oc3n[nH]c(-c4cccnc4)c32)cc(Br)c1O (centres undefined),65*,46*,11,-8,-1,56*,75*,52*
Cc1ccc(S(=O)(=O)N2[C@@H](Cc3ccccc3)CO[C@H]2CC(=O)c2ccc(F)cc2)cc1,nt,nt,24,nt,-8,nt,nt,nt
CCOc1ccc(Nc2ccc([N+](=O)[O-])c3nonc23)cc1,56*,59*,15,-10,-9,52*,89*,43*
